From ChEMBL document CHEMBL1121743, “Synthesis and antibacterial activity of 1-(arylamino)-1H-pyrroles and 4-(1H-pyrrol-1-ylimino)-2,5-cyclohexadienes” (1981)
Values after ≈ are worked out from the molar mass of the structure shown. Active and inactive are the calls of the source. The calls are words filed in the database; no cut-off is given here.

Legend:
Proteus mirabilis [1] = assay: In vitro minimum inhibitory concentration against Proteus mirabilis; assay type: functional; settings: Proteus mirabilis; read-out: MIC
Outline: (§1)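 Compounds were dissolved in water, or in water with the minimum DMSO needed to keep them in solution, and tested by an established dilution method. A ">" prefix means the DMSO solvent blank was inhibitory at that level.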

Staphylococcus aureus [2] = assay: In vitro minimum inhibitory concentration against Staphylococcus aureus; assay type: functional; settings: Staphylococcus aureus; read-out: MIC; outline: as §1
Proteus mirabilis [3] = assay: Minimum inhibitory dilution of medicated rat urine tested in vitro for antibacterial activity against Proteus mirabilis; Less than 1:2; assay type: functional
Staphylococcus aureus [4] = assay: Minimum inhibitory dilution of medicated rat urine tested in vitro for antibacterial activity against Staphylococcus aureus; Less than 1:2; assay type: functional
Staphylococcus aureus [5] = assay: Minimum inhibitory dilution of medicated rat urine tested in vitro for antibacterial activity against Staphylococcus aureus; Equal to 1:4; assay type: functional
Staphylococcus aureus [6] = assay: Minimum inhibitory dilution of medicated rat urine tested in vitro for antibacterial activity against Staphylococcus aureus; Equal to 1:32; assay type: functional
Proteus mirabilis [7] = assay: Minimum inhibitory dilution of medicated rat urine tested in vitro for antibacterial activity against Proteus mirabilis; Equal to 1:16; assay type: functional
Mus musculus [8] = assay: Antitubercular activity (100 mg/kg) in the 31-day murine mice model; NA=Not active; assay type: functional, organism-based
Outline: (§2)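 Female Swiss mice (14–16 g), 10 per treated group and 20 infected controls, were infected i.v. with 0.1 mL of a 2 mg/mL M. tuberculosis H37Rv suspension. Oral dosing was in 0.5 mL 1.0% gum tragacanth, starting day 3 post-infection, twice daily, 5 days/week for 4 weeks. Percent survival was recorded at day 31; active meant survival consistently >80%.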

Mus musculus [9] = assay: Antitubercular activity (50 mg/kg) in the 31-day murine mice model; NA=Not active; assay type: functional, organism-based; outline: as §2
Mus musculus [10] = assay: Antitubercular activity (3.1 mg/kg) in the 31-day murine mice model; NA=Not active; assay type: functional, organism-based; outline: as §2
Mus musculus [11] = assay: Antitubercular activity (25 mg/kg) in the 31-day murine mice model; NA=Not active; assay type: functional, organism-based; outline: as §2
Mus musculus [12] = assay: Antitubercular activity (12.5 mg/kg) in the 31-day murine mice model; NA=Not active; assay type: functional, organism-based; outline: as §2
Mus musculus [13] = assay: Antitubercular activity (6.25 mg/kg) in the 31-day murine mice model; NA=Not active; assay type: functional, organism-based; outline: as §2
Mus musculus [14] = assay: Antitubercular activity (3.1 mg/kg) in the 31-day murine mice model; assay type: functional; outline: as §2
Mus musculus [15] = assay: Antitubercular activity (12.5 mg/kg) in the 31-day murine mice model; assay type: functional; outline: as §2
Mus musculus [16] = assay: Antitubercular activity (6.25 mg/kg) in the 31-day murine mice model; assay type: functional; outline: as §2
Staphylococcus aureus [17] = assay: Minimum inhibitory dilution of medicated rat urine tested in vitro for antibacterial activity against Staphylococcus aureus; Equal to 1:16; assay type: functional
Proteus mirabilis [18] = assay: Minimum inhibitory dilution of medicated rat urine tested in vitro for antibacterial activity against Proteus mirabilis; Equal to 1:8; assay type: functional
Staphylococcus aureus [19] = assay: Minimum inhibitory dilution of medicated rat urine tested in vitro for antibacterial activity against Staphylococcus aureus; Equal to 1:2; assay type: functional
Staphylococcus aureus [20] = assay: Minimum inhibitory dilution of medicated rat urine tested in vitro for antibacterial activity against Staphylococcus aureus; Equal to 1:8; assay type: functional
Mus musculus [21] = assay: Antitubercular activity (25 mg/kg) in the 31-day murine mice model; assay type: functional; outline: as §2
Proteus mirabilis [22] = assay: Minimum inhibitory dilution of medicated rat urine tested in vitro for antibacterial activity against Proteus mirabilis; Equal to 1:4; assay type: functional
Mus musculus [23] = assay: Antitubercular activity (50 mg/kg) in the 31-day murine mice model; assay type: functional; outline: as §2
Mus musculus [24] = assay: Antitubercular activity (100 mg/kg) in the 31-day murine mice model; assay type: functional; outline: as §2
Proteus mirabilis [25] = assay: Minimum inhibitory dilution of medicated rat urine tested in vitro for antibacterial activity against Proteus mirabilis; Equal to 1:128; assay type: functional
Outline: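 Female Sprague-Dawley rats (160–200 g), in groups of three, got 50 mg/kg orally in 1.0% gum tragacanth (1 mL/100 g), with a second 50 mg/kg dose 8 h later. Pooled 24-h urine was centrifuged, ultrafiltered and stored at −20 °C. It was serially diluted twofold in tryptose phosphate broth with inoculum (18-h culture at OD 0.1, then 1:250) and incubated 18 h at 37 °C. MID is the highest dilution without visible growth.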

SMILES	MIC (Proteus mirabilis [1]) [µg/mL]	MIC (Staphylococcus aureus [2]) [µg/mL]	MID (Proteus mirabilis [3])	MID (Staphylococcus aureus [4])	also measured
Oc1ccccc1Nn1cccc1	15.6 (≈ 89.6 µM)	≤ 7.8	<0.5	<0.5	–
CC1=CC(=Nn2cccc2)C=C(C)C1=O	> 125	31.3 (≈ 156 µM)	<0.5	–	MID (Staphylococcus aureus [5]): 0.25
COc1ccc(Nn2cccc2)cc1	> 125	> 125	–	–	MID (Staphylococcus aureus [6]): 0.03125; MID (Proteus mirabilis [7]): 0.0625
Cc1ccc(C(=O)Oc2ccc(N(C(=O)c3ccc(C)cc3)n3cccc3)cc2)cc1	> 62.5	125 (≈ 305 µM)	<0.5	<0.5	Survival (Mus musculus [8]): inactive; Survival (Mus musculus [9]): inactive; Survival (Mus musculus [10]): inactive; Survival (Mus musculus [11]): inactive; Survival (Mus musculus [12]): inactive; Survival (Mus musculus [13]): inactive
NNC(=O)c1ccncc1 [ISONIAZID]	–	–	–	–	Survival (Mus musculus [14]): 100%; Survival (Mus musculus [15]): 100%; Survival (Mus musculus [16]): 100%
CN(C)C1=CC(=O)C=C/C1=N/n1cccc1	> 125	62.5 (≈ 290 µM)	<0.5	<0.5	–
O=C(O)c1cccn1Nc1ccc(O)cc1	500 (≈ 2290 µM)	500 (≈ 2290 µM)	–	–	MID (Staphylococcus aureus [17]): 0.0625; MID (Proteus mirabilis [18]): 0.125
Cc1ccc(C)n1N=C1C=CC(=O)C=C1	62.5 (≈ 312 µM)	≤ 7.8	<0.5	–	MID (Staphylococcus aureus [19]): 0.5
Oc1ccc(Nn2cccc2)cc1O	62.5 (≈ 329 µM)	≤ 7.8	<0.5	–	MID (Staphylococcus aureus [20]): 0.125
CC(=O)Oc1ccc(Nn2cccc2)cc1	> 62.5	> 62.5	<0.5	–	MID (Staphylococcus aureus [17]): 0.0625
O=C1C=CC(=Nn2cccc2)C=C1	62.5 (≈ 363 µM)	≤ 7.8	–	–	Survival (Mus musculus [21]): 100%; MID (Proteus mirabilis [22]): 0.25; Survival (Mus musculus [14]): 0%; MID (Staphylococcus aureus [6]): 0.03125; Survival (Mus musculus [15]): 100%; Survival (Mus musculus [16]): 100%; Survival (Mus musculus [23]): 100%
CC1=CC(=N/n2cccc2)/C=CC/1=N/n1cccc1	> 62.5	> 62.5	<0.5	<0.5	–
NC1=CC(=O)C=C/C1=N/n1cccc1	125 (≈ 668 µM)	15.6 (≈ 83.3 µM)	–	–	MID (Proteus mirabilis [22]): 0.25; MID (Staphylococcus aureus [19]): 0.5
C1=CC(=Nn2cccc2)C=CC1=Nn1cccc1	> 62.5	> 125	–	–	Survival (Mus musculus [21]): 100%; Survival (Mus musculus [24]): 100%; MID (Staphylococcus aureus [17]): 0.0625; Survival (Mus musculus [14]): 10%; Survival (Mus musculus [15]): 100%; Survival (Mus musculus [16]): 80%; MID (Proteus mirabilis [7]): 0.0625; Survival (Mus musculus [23]): 100%
CN(c1ccc(O)cc1)n1cccc1	> 250	125 (≈ 664 µM)	<0.5	<0.5	–
Cc1ccc(C(=O)Oc2ccc(Nn3cccc3)cc2)cc1	> 250	> 250	< 0.5	–	Survival (Mus musculus [8]): inactive; Survival (Mus musculus [9]): inactive; Survival (Mus musculus [10]): inactive; MID (Staphylococcus aureus [5]): 0.25; Survival (Mus musculus [11]): inactive; Survival (Mus musculus [12]): inactive; Survival (Mus musculus [13]): inactive

SMILES	MIC (Proteus mirabilis [1]) [µg/mL]	MIC (Staphylococcus aureus [2]) [µg/mL]	MID (Proteus mirabilis [3])	MID (Staphylococcus aureus [4])	also measured
c1ccc(Nc2ccc(Nn3cccc3)cc2)cc1	> 250	31.3 (≈ 126 µM)	<0.5	<0.5	–
CC(C)(C)C1=CC(=Nn2cccc2)C=C(C(C)(C)C)C1=O	> 62.5	> 62.5	<0.5	<0.5	–
Oc1ccc(Nn2cccc2)c(Cl)c1	> 125	62.5 (≈ 300 µM)	0.5	<0.5	–
O=C(N[C@H](CO)[C@H](O)c1ccc([N+](=O)[O-])cc1)C(Cl)Cl [CHLORAMPHENICOL]	> 62.5	3.9 (≈ 12.1 µM)	–	–	MID (Staphylococcus aureus [17]): 0.0625; MID (Proteus mirabilis [18]): 0.125
C1=CC(=Nn2cccc2)C=CC1=Nc1ccccc1	> 62.5	> 62.5	<0.5	<0.5	–
Oc1cccc(Nn2cccc2)c1	500 (≈ 2870 µM)	62.5 (≈ 359 µM)	<0.5	<0.5	–
O=C1CN(/N=C/c2ccc([N+](=O)[O-])o2)C(=O)N1 [NITROFURANTOIN]	> 62.5	15.6 (≈ 65.5 µM)	–	–	MID (Staphylococcus aureus [6]): 0.03125
c1ccn(Nc2ccc(Nn3cccc3)cc2)c1	> 250	125 (≈ 525 µM)	<0.5	<0.5	Survival (Mus musculus [21]): 40%; Survival (Mus musculus [24]): 0%; Survival (Mus musculus [15]): 0%; Survival (Mus musculus [16]): 0%; Survival (Mus musculus [23]): 0%
CC(=O)Oc1ccc(N(C(C)=O)n2cccc2)cc1	> 125	> 250	<0.5	–	Survival (Mus musculus [8]): inactive; Survival (Mus musculus [9]): inactive; Survival (Mus musculus [10]): inactive; MID (Staphylococcus aureus [19]): 0.5; Survival (Mus musculus [11]): inactive; Survival (Mus musculus [12]): inactive; Survival (Mus musculus [13]): inactive
[N-]=[N+]=NC1=CC(=O)C=C/C1=N/n1cccc1	> 250	125 (≈ 586 µM)	<0.5	<0.5	–
O=C1C=C/C(=N/n2cccc2)C(Cl)=C1	> 125	31.3 (≈ 151 µM)	<0.5	<0.5	–
CCn1cc(C(=O)O)c(=O)c2ccc(C)nc21 [NALIDIXIC ACID]	15.6 (≈ 67.2 µM)	62.5 (≈ 269 µM)	–	–	MID (Staphylococcus aureus [17]): 0.0625; MID (Proteus mirabilis [25]): 0.00781
Oc1ccc(Nn2cccc2)c2ccccc12	62.5 (≈ 279 µM)	≤ 7.8	< 0.5	–	MID (Staphylococcus aureus [5]): 0.25
Cc1ccc(C)n1Nc1ccc(O)cc1	15.6 (≈ 77.1 µM)	≤ 7.8	<0.5	–	MID (Staphylococcus aureus [5]): 0.25
O=C1C=C/C(=N/n2cccc2)c2ccccc21	> 62.5	31.3 (≈ 141 µM)	<0.5	–	MID (Staphylococcus aureus [19]): 0.5
O=Nc1ccc(Nn2cccc2)cc1	250 (≈ 1340 µM)	125 (≈ 668 µM)	<0.5	<0.5	–
